Data as given in ChEMBL document CHEMBL4052686, “Synthesis and antibacterial activity of 5-methylphenanthridium derivatives as FtsZ inhibitors” (2017).
In brackets after ≈: the same amount, converted by molar mass. Activity calls are given as the source filed them. The calls are words filed in the database; no cut-off is given here.

Experiments:
Escherichia coli [1] = assay: Antibacterial activity against penicillin-susceptible Escherichia coli ATCC 25922 incubated for 24 hrs by tube-dilution method; assay type: functional; details: ATCC 25922, 24 h
How it was run: (§1)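 MIC by tube dilution per NCCLS; B. subtilis ATCC9372, E. coli ATCC25922, P. aeruginosa ATCC27853 and S. aureus ATCC25923 are penicillin-susceptible strains.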

Pseudomonas aeruginosa [2] = assay: Antibacterial activity against penicillin-susceptible Pseudomonas aeruginosa ATCC 27853 incubated for 24 hrs by tube-dilution method; assay type: functional; details: ATCC 27853, 24 h; how it was run: as §1
Staphylococcus aureus [3] = assay: Antibacterial activity against […] Staphylococcus aureus ATCC 29213 incubated for 24 hrs by tube-dilution method; assay type: functional; details: ATCC 29213, 24 h
How it was run: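 Broth tube-dilution MIC run as NCCLS recommends, against the […] S. aureus strain ATCC29213.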

Pseudomonas aeruginosa [4] = assay: Inhibition of FtsZ in penicillin-susceptible Pseudomonas aeruginosa ATCC 27853 assessed as lowest drug concentration causing inhibition of cell division incubated for 5 hrs by phase-contrast light microscopy
How it was run: (§2)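 Cell division inhibition judged from bacterial cell morphology under phase-contrast light microscopy, scored as lowest concentration altering division; penicillin-susceptible strains B. subtilis ATCC9372, E. coli ATCC25922, P. aeruginosa ATCC27853, S. aureus ATCC25923.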

Escherichia coli [5] = assay: Inhibition of FtsZ in penicillin-susceptible Escherichia coli ATCC 25922 assessed as lowest drug concentration causing inhibition of cell division incubated for 5 hrs by phase-contrast light microscopy; how it was run: as §2
Streptococcus pyogenes [6] = assay: Antibacterial activity against penicillin-susceptible Streptococcus pyogenes clinical isolates incubated for 24 hrs by tube-dilution method; assay type: functional
Sus scrofa = organism: Sus scrofa; assay: Induction of porcine tubulin polymerisation at 2 times MIC for penicillin-resistant Staphylococcus aureus by fluorescence microscopy
How it was run: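 Polymerisation of mammalian tubulin measured with a commercial tubulin assay kit, read by fluorescence of the kit reporter, with paclitaxel as the positive control for enhanced polymerisation.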

[7] = system: Staphylococcus epidermidis; assay: Antibacterial activity against penicillin-resistant Staphylococcus epidermidis clinical isolates incubated for 24 hrs by tube-dilution method; assay type: functional
Streptococcus pyogenes [8] = assay: Antibacterial activity against penicillin-resistant Streptococcus pyogenes clinical isolates incubated for 24 hrs by tube-dilution method; assay type: functional
Bacillus subtilis [9] = assay: Inhibition of FtsZ in penicillin-susceptible Bacillus subtilis ATCC 9372 assessed as lowest drug concentration causing inhibition of cell division incubated for 5 hrs by phase-contrast light microscopy; how it was run: as §2
Staphylococcus aureus [10] = assay: Inhibition of FtsZ in penicillin-susceptible Staphylococcus aureus ATCC 25923 assessed as lowest drug concentration causing inhibition of cell division incubated for 5 hrs by phase-contrast light microscopy; how it was run: as §2
Staphylococcus aureus [11] = assay: Antibacterial activity against penicillin-susceptible Staphylococcus aureus ATCC 25923 incubated for 24 hrs by tube-dilution method; assay type: functional; details: ATCC 25923, 24 h; how it was run: as §1
Bacillus subtilis [12] = assay: Antibacterial activity against penicillin-susceptible Bacillus subtilis ATCC 9372 incubated for 24 hrs by tube-dilution method; assay type: functional; details: ATCC 9372, 24 h; how it was run: as §1
Staphylococcus aureus [13] = assay: Antibacterial activity against penicillin-resistant Staphylococcus aureus clinical isolates incubated for 24 hrs by tube-dilution method; assay type: functional
Bacillus subtilis [14] = assay: Potency index, ratio of MIC for sanguinarine to MIC for test compound against penicillin-susceptible Bacillus subtilis ATCC 9372 incubated for 24 hrs by tube-dilution method; assay type: functional
Streptococcus pyogenes [15] = assay: Potency index, ratio of MIC for sanguinarine to MIC for test compound against penicillin-susceptible Streptococcus pyogenes clinical isolates incubated for 24 hrs by tube-dilution method; assay type: functional
Streptococcus pyogenes [16] = assay: Potency index, ratio of MIC for oxacillin sodium to MIC for test compound against penicillin-susceptible Streptococcus pyogenes clinical isolates incubated for 24 hrs by tube-dilution method; assay type: functional
Bacillus subtilis [17] = assay: Potency index, ratio of MIC for oxacillin sodium to MIC for test compound against penicillin-susceptible Bacillus subtilis ATCC 9372 incubated for 24 hrs by tube-dilution method; assay type: functional
Bacillus subtilis [18] = assay: Potency index, ratio of MIC for curcumin to MIC for test compound against penicillin-susceptible Bacillus subtilis ATCC 9372 incubated for 24 hrs by tube-dilution method; assay type: functional
Bacillus subtilis [19] = assay: Potency index, ratio of MIC for ciprofloxaxin to MIC for test compound against penicillin-susceptible Bacillus subtilis ATCC 9372 incubated for 24 hrs by tube-dilution method; assay type: functional
Staphylococcus aureus [20] = assay: Inhibition of FtsZ in penicillin-susceptible Staphylococcus aureus ATCC 25923 assessed as inhibition of cell division at […] incubated for 5 hrs by phase-contrast light microscopy
Bacillus subtilis [21] = assay: Inhibition of FtsZ in penicillin-susceptible Bacillus subtilis ATCC 9372 assessed as inhibition of cell division at […] incubated for 5 hrs by phase-contrast light microscopy

Row | SMILES | MIC (Escherichia coli [1]) [µg/mL] | MIC (Pseudomonas aeruginosa [2]) [µg/mL] | MIC (Staphylococcus aureus [3]) [µg/mL] | MIC (Pseudomonas aeruginosa [4]) [µg/mL] | MIC (Escherichia coli [5]) [µg/mL] | MIC (Streptococcus pyogenes [6]) [µg/mL] | Activity (Sus scrofa) | MIC [7] [µg/mL] | MIC (Streptococcus pyogenes [8]) [µg/mL] | MIC (Bacillus subtilis [9]) [µg/mL] | MIC (Staphylococcus aureus [10]) [µg/mL] | MIC (Staphylococcus aureus [11]) [µg/mL] | MIC (Bacillus subtilis [12]) [µg/mL] | MIC (Staphylococcus aureus [13]) [µg/mL] | further results
1 | CSc1ccc2c(c1)c1ccccc1c[n+]2C.[Cl-] | > 128 | > 128 | > 128 | > 128 | 128 | 32 | inactive | > 128 | 32 | 8 | 128 | 128 | 8 | 32 | –
2 | Cc1cccc2c3ccccc3c[n+](C)c12.[Cl-] | > 128 | > 128 | > 128 | > 128 | > 128 | 4 | inactive | 128 | 8 | 4 | 128 | 128 | 4 | 4 | Ratio (Bacillus subtilis [14]): 2; Ratio (Streptococcus pyogenes [15]): 2; Ratio (Streptococcus pyogenes [16]): 4; Ratio (Bacillus subtilis [17]): 2; Ratio (Bacillus subtilis [18]): 8; Ratio (Bacillus subtilis [19]): 2
3 | C[n+]1cc2c3c(ccc2c2ccc4cc5c(cc4c21)OCO5)OCO3 | > 128 | > 128 | 8 | > 128 | > 128 | 8 | – | 64 | 8 | 8 | 8 | 8 | 8 | 4 | –
4 | C[n+]1cc2ccccc2c2cc(F)ccc21.[Cl-] | > 128 | 128 | > 128 | 128 | > 128 | 32 | inactive | > 128 | 32 | 16 | > 128 | > 128 | 16 | 32 | –
5 | CCCCc1ccc2c(c1)c1ccccc1c[n+]2C.[Cl-] | > 128 | > 128 | > 128 | > 128 | 128 | 8 | inactive | > 128 | 8 | 4 | 64 | 64 | 4 | 8 | –
6 | COc1cccc2c3ccccc3c[n+](C)c12.[Cl-] | > 128 | > 128 | > 128 | > 128 | > 128 | 16 | inactive | 128 | 16 | 8 | > 128 | > 128 | 8 | 16 | –
7 | O=C(O)c1cn(C2CC2)c2cc(N3CCNCC3)c(F)cc2c1=O [CIPROFLOXACIN] | – | – | 4 (≈ 12.1 µM) | – | – | – | – | – | – | – | – | 32 (≈ 96.6 µM) | 8 (≈ 24.1 µM) | – | –
8 | C[n+]1cc2ccccc2c2cc(C(F)(F)F)ccc21.[Cl-] | > 128 | > 128 | > 128 | > 128 | > 128 | 128 | inactive | 128 | 128 | 64 | 128 | 128 | 128 | 128 | –
9 | COc1ccc2c(c1)c1ccccc1c[n+]2C.[Cl-] | > 128 | > 128 | 128 | > 128 | > 128 | 8 | inactive | 64 | 16 | 8 | > 128 | > 128 | 8 | 8 | –
10 | Cc1onc(-c2ccccc2)c1C(=O)N[C@@H]1C(=O)N2[C@@H]1SC(C)(C)[C@@H]2C(=O)[O-].[Na+] | 128 | 128 | 128 | – | – | 1 | – | 8 | 2 | – | – | 8 | 8 | > 128 | –
11 | C[n+]1cc2ccccc2c2cc(Cl)ccc21.[Cl-] | 128 | > 128 | > 128 | > 128 | 128 | 32 | inactive | > 128 | 32 | 16 | > 128 | > 128 | 16 | 32 | –
12 | Cc1cc(C)c2c(c1)c1ccccc1c[n+]2C.[Cl-] | > 128 | > 128 | 32 | 128 | > 128 | 4 | inactive | 128 | 8 | 2 | 64 | 64 | 4 | 4 | Ratio (Bacillus subtilis [14]): 2; Ratio (Streptococcus pyogenes [15]): 2; Ratio (Streptococcus pyogenes [16]): 4; Ratio (Bacillus subtilis [17]): 2; Ratio (Bacillus subtilis [18]): 8; Ratio (Bacillus subtilis [19]): 2
13 | C[n+]1cc2ccccc2c2ccccc21.[Cl-] | > 128 | 128 | > 128 | 128 | > 128 | 32 | inactive | > 128 | 32 | 16 | > 128 | > 128 | 16 | 32 | –
14 | C[n+]1cc2ccccc2c2cccc(OC(F)(F)F)c21.[Cl-] | > 128 | > 128 | 64 | > 128 | > 128 | 4 | inactive | 32 | 8 | 4 | 16 | 16 | 4 | 8 | Ratio (Bacillus subtilis [14]): 2; Ratio (Streptococcus pyogenes [15]): 2; Ratio (Streptococcus pyogenes [16]): 4; inhibition (Staphylococcus aureus [20]): Active; Ratio (Bacillus subtilis [17]): 2; Ratio (Bacillus subtilis [18]): 8; Ratio (Bacillus subtilis [19]): 2; inhibition (Bacillus subtilis [21]): Active
15 | Cc1ccc2c(c1)c1ccccc1c[n+]2C.[Cl-] | > 128 | > 128 | 128 | > 128 | > 128 | 4 | inactive | 128 | 8 | 4 | 32 | 64 | 4 | 4 | Ratio (Bacillus subtilis [14]): 2; Ratio (Streptococcus pyogenes [15]): 2; Ratio (Streptococcus pyogenes [16]): 4; Ratio (Bacillus subtilis [17]): 2; Ratio (Bacillus subtilis [18]): 8; Ratio (Bacillus subtilis [19]): 2
16 | COc1cc(OC)c2c(c1)c1ccccc1c[n+]2C.[Cl-] | > 128 | > 128 | 32 | 128 | > 128 | 4 | inactive | 64 | 8 | 2 | 128 | 128 | 4 | 4 | Ratio (Bacillus subtilis [14]): 2; Ratio (Streptococcus pyogenes [15]): 2; Ratio (Streptococcus pyogenes [16]): 4; Ratio (Bacillus subtilis [17]): 2; Ratio (Bacillus subtilis [18]): 8; Ratio (Bacillus subtilis [19]): 2
17 | C[n+]1cc2ccccc2c2cc(C(C)(C)C)ccc21.[Cl-] | > 128 | > 128 | > 128 | > 128 | 128 | 16 | inactive | 128 | 16 | 8 | 64 | 64 | 8 | 16 | –
